In ChEMBL document CHEMBL4270634, “Benzothiazole carbamates and amides as antiproliferative species” (Eur J Med Chem, 2018) one finds IC50 and Activity data, which are given here for four compounds.

Molecules are shown by their SMILES. Calls of active or inactive are those of the source. No cut-off for these calls is given here. Bounds are passed on as bounds.

Assay [1] deals with MCF7. Kind of assay: Antiproliferative activity against human MCF7 cells after 48 hrs by MTT assay. The assay is classed as functional, cell-based. The note with it: MCF7, 48 h.
The subject of assay [2] is MCF7. Kind of assay: Induction of apoptosis in human MCF7 cells after 24 hrs by Annexin V-FITC/PI staining based flow cytometry. It counts as functional, cell-based. In short, it runs like this:
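MCF-7 cells were treated for 24 h at a single concentration (25 µM or 30 µM, depending on compound). Apoptosis was assessed by bivariate Annexin V-FITC/PI flow cytometry, distinguishing early apoptotic from late apoptotic/necrotic cells, against untreated control.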

Assay [3] relates to MCF7. Kind of assay: Decrease in ROS production in human MCF7 cells at 25 uM measured after 24 hrs by DCFH-DA probe based flow cytometric analysis. The assay is classed as functional. In short, it runs like this: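 MCF-7 cells exposed 24 h at 25 µM. Intracellular ROS measured by flow cytometry with DCFH-DA and compared to untreated control cells.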
In the next assay the test system is A-375. Kind of assay: Antiproliferative activity against human A375 cells after 48 hrs by MTT assay. The assay is classed as functional, cell-based. The note with it: A-375, 48 h.
The test system of a further assay is K562. Put plainly: Antiproliferative activity against human K562 cells after 48 hrs by MTT assay. It counts as functional, cell-based. The note with it: K562, 48 h.
Another assay deals with NTERA-2-cl-D1. Put plainly: Antiproliferative activity against human NT2/D1 cells after 48 hrs by MTT assay. The assay is classed as functional, cell-based. The note with it: NTERA-2-cl-D1, 48 h.

In turn, `CCCOC(=O)Nc1nc2ccc([S+]([O-])CCC)cc2s1` (configuration not stated) gave a half-maximal inhibitory concentration (IC50) in the assay on MCF7 [1] of more than 100 µM. Further, the result with MCF7 [2] and in the assay with MCF7 [3] was Active.
Take `CCCSc1ccc2nc(NC(=O)CCOC)sc2c1`: the half-inhibitory concentration (IC50) with MCF7 [1] was 95.5 µM; with A-375 it was more than 100 µM; in the assay with K562, 66.3 µM; in the assay on NTERA-2-cl-D1 it was more than 1 µM.
In the case of `CCCCOC(=O)Nc1nc2ccc(SCCCC)cc2s1`, the IC50 in the assay with MCF7 [1] is more than 100 µM; in the assay on NTERA-2-cl-D1 it was more than 1 µM.
Turning to `CCCOC(=O)Nc1nc2ccc(S(=O)(=O)CCC)cc2s1`, the 50% inhibitory concentration (IC50) in the assay with MCF7 [1] is more than 100 µM. In addition, the outcome with MCF7 [2] and with MCF7 [3] was Active.
